According to ChEMBL document CHEMBL5356943, “Development of anti-HBV agents targeting HBV capsid proteins” (RSC Med Chem, 2023):

What was measured:
[1] = (§1) Ratio of compound EC50 to N-((5-bromopyridin-2-yl)carbamothioyl)-4-chlorobenzamide EC50 for antiviral activity against Hepatitis B virus genotype C infected in chimeric humanized liver mouse model PXB cells assessed as inhibition of HBcrAg level treated with infected cells on day 2 and measured on day 12 to 14 by ELISA; assay type: functional; conditions: time 10-12 day
Procedure, shortened: (§2)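 PXB hepatocytes received serially diluted compound on day 2 and HBV genotype C on day 0. After 20–28 h, cells were washed and compound-containing medium renewed. Supernatant antigen on days 12–14 was measured by ELISA to give EC50 (50% antigen reduction). Each value is expressed as a ratio to the EC50 of the parent lead compound in the same antigen assay.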

[2] = Cytotoxicity against human HepG2 cells assessed as reduction in cell viability incubated for 7 days by MTT assay; assay type: toxicity, cell-based; conditions: time 7 day
Procedure, shortened: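 HepG2 (human hepatocellular carcinoma) viability by MTT assay, optical density read on a kinetic microplate reader. CC50 is the concentration giving 50% reduction of viability. Mean of at least two independent experiments.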

[3] = as §1, with “HBsAg” for “HBcrAg”; assay type: functional; conditions: time 10-12 day; procedure, shortened: as §2
[4] = Cytotoxicity against human HuCCT-1 cells assessed as reduction in cell viability by MTT assay; assay type: toxicity, cell-based
Procedure, shortened: (§3)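 Each cell line cultured with serially diluted compound, then viability measured by MTT assay on a microplate reader. CC50 is the concentration giving 50% reduction of viability.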

[5] = Cytotoxicity against human Huh-7 cells assessed as reduction in cell viability by MTT assay; assay type: toxicity, cell-based; procedure, shortened: as §3
[6] = Cytotoxicity against human G415 cells assessed as reduction in cell viability by MTT assay; assay type: toxicity, cell-based; procedure, shortened: as §3
[7] = Cytotoxicity against human Li-7 cells assessed as reduction in cell viability by MTT assay; assay type: toxicity, cell-based; procedure, shortened: as §3
[8] = Cytotoxicity against human LI90 cells assessed as reduction in cell viability by MTT assay; assay type: toxicity, cell-based; procedure, shortened: as §3
[9] = Cytotoxicity against human RBE cells assessed as reduction in cell viability by MTT assay; assay type: toxicity, cell-based; procedure, shortened: as §3
[10] = Cytotoxicity against human HLE cells assessed as reduction in cell viability by MTT assay; assay type: toxicity, cell-based; procedure, shortened: as §3
[11] = Cytotoxicity against human SSP-25 cells assessed as reduction in cell viability by MTT assay; assay type: toxicity, cell-based; procedure, shortened: as §3
[12] = tested on: Hepatitis B virus; experiment: Antiviral activity against Hepatitis B virus genotype C infected in chimeric humanized liver mouse model PXB cells assessed as inhibition of HBsAg level treated with infected cells on day 2 and measured on day 12 to 14 by ELISA; assay type: functional, organism-based
Procedure, shortened: (§4)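 Human hepatocytes (PXB cells) from chimeric humanized-liver mice were seeded in 96-well plates, with serially diluted compound in fresh medium added on day 2. HBV genotype C was added on day 0. After 20–28 h, cells were PBS-washed and medium plus compound replenished. Supernatants were harvested on days 12–14, and antigen was quantified by ELISA. EC50 is the concentration giving 50% antigen reduction.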

[13] = tested on: Hepatitis B virus; experiment: Antiviral activity against Hepatitis B virus genotype C infected in chimeric humanized liver mouse model PXB cells assessed as inhibition of HBcrAg level treated with infected cells on day 2 and measured on day 12 to 14 by ELISA; assay type: functional, organism-based; procedure, shortened: as §4

Structure (SMILES) | Ratio EC50 [1] | CC50 at 168 h [2] | Ratio EC50 [3] | also measured
O=C(NC(=S)Nc1ccc(Br)cn1)c1ccc(Br)cc1 | >12 | 41.8 µM | >4.8 | –
O=C(NC(=S)Nc1ccc(C(F)(F)F)cn1)c1ccc(O)cc1 | 0.86 | 23.7 µM | >4.8 | –
O=C(NC(=S)Nc1ccc(Br)cn1)c1ccc(C(F)(F)F)cc1 | 1.7 | > 100 µM | 0.63 | CC50 [4]: > 100 µM; CC50 [5]: 92.7 µM; CC50 [6]: > 100 µM; CC50 [7]: > 100 µM; CC50 [8]: 62.1 µM; CC50 [9]: 81.1 µM; CC50 [10]: > 100 µM; CC50 [11]: 76.3 µM
CC(C)c1ccc(C(=O)NC(=S)Nc2ccc(C(F)(F)F)cn2)cc1 | >12 | 61.9 µM | >4.8 | –
O=C(NC(=S)Nc1ccc(Cl)cn1)c1ccc(Cl)cc1 | 7.5 | 66.3 µM | 6.9 | –
COc1ccc(C(=O)NC(=S)Nc2ccc(C(F)(F)F)cn2)cc1 | >12 | 75.9 µM | >4.8 | –
O=C(NC(=S)Nc1cc2ccccc2cn1)c1ccc(Cl)cc1 | 2.9 | 79.1 µM | 31 | –
O=C(NC(=S)Nc1ccc(Br)cn1)c1ccc(Cl)cc1 | – | > 100 µM | – | EC50 [12]: 0.69 µM; EC50 [13]: 0.044 µM
Cc1ccc(C(=O)NC(=S)Nc2ccc(C(F)(F)F)cn2)cc1 | >12 | 89.8 µM | >4.8 | –
O=C(NC(=S)Nc1cc(-c2ccccc2)c(C(F)(F)F)cn1)c1ccc(Cl)cc1 | 22 | > 100 µM | 11 | –
O=C(NC(=S)Nc1ccc(C(F)(F)F)cn1)c1ccc(Cl)cc1 | 0.032 | > 100 µM | 0.005 | CC50 [4]: > 100 µM; CC50 [5]: > 100 µM; CC50 [6]: > 100 µM; CC50 [7]: > 100 µM; CC50 [8]: > 100 µM; CC50 [9]: > 100 µM; CC50 [10]: > 100 µM; CC50 [11]: 61.3 µM
O=C(NC(=S)Nc1ccc(C(F)(F)F)cn1)c1ccc(C(F)(F)F)cc1 | 16 | > 100 µM | >2.9 | –
CC(C)(C)c1ccc(C(=O)NC(=S)Nc2ccc(C(F)(F)F)cn2)cc1 | >12 | > 100 µM | >4.8 | –
O=C(NC(=S)Nc1ccc(C(F)(F)F)cn1)c1ccc(I)cc1 | >12 | > 100 µM | >4.8 | –
O=C(NC(=S)Nc1ccc(C(F)(F)F)cn1)c1ccc([N+](=O)[O-])cc1 | 2.7 | > 100 µM | 0.37 | –
O=C(NC(=S)Nc1ccc(F)cn1)c1ccc(Cl)cc1 | 6.2 | > 100 µM | 8.1 | –
O=C(NC(=S)Nc1ccc(C(F)(F)F)cn1)c1ccc(Br)cc1 | 3.8 | > 100 µM | 2.7 | –
O=C(NC(=S)Nc1ccc(C(F)(F)F)cn1)c1ccc(F)cc1 | >12 | 42.2 µM | >4.8 | –
Cc1ccc(NC(=S)NC(=O)c2ccc(Cl)cc2)nc1 | 3.7 | 43.8 µM | 3.8 | –
O=C(NC(=S)Nc1ccc([N+](=O)[O-])cn1)c1ccc(Cl)cc1 | 20 | > 100 µM | 12 | –
O=C(NC(=S)Nc1ccccn1)c1ccc(Cl)cc1 | 7.6 | 26.8 µM | 5.5 | –
C[C@H](Cn1cnc2c(N)ncnc21)OCP(=O)(O)O [TENOFOVIR ANHYDROUS] | – | – | – | EC50 [12]: > 2 µM; EC50 [13]: 0.36 µM
